Measured values taken from ChEMBL document CHEMBL1152436, “Synthesis, biological evaluation, and three-dimensional in silico pharmacophore model for sigma(1) receptor ligands based on a series of substituted benzo[d]oxazol-2(3H)-one derivatives” (J Med Chem, 2009).

Assays:
[1] = biological target: Sigma non-opioid intracellular receptor 1 (Rattus norvegicus, UniProt Q9R0C9); experiment: Displacement of [3H](+)-pentazocine from sigma1 receptor in rat liver membrane by liquid scintillation counting; assay type: cell membranes
[2] = Displacement of [3H]DTG from sigma2 receptor in rat liver membrane by liquid scintillation counting; assay type: cell membranes
How it was run: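 Rat liver homogenate (150 μg) incubated 120 min at room temperature with 3 nM [3H]DTG in 50 mM Tris-HCl pH 8.0. σ1 sites masked with 100 nM (+)-pentazocine; nonspecific binding with 10 μM haloperidol. At least 11 ligand concentrations, 0.1% final DMSO. Filtration on PEI-soaked GF/B filters. IC50 and nH from four-parameter fit, 2–4 determinations in duplicate, mean ± SEM.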

Sigma non-opioid intracellular receptor 1, sequence (Q9R0C9 whole entry): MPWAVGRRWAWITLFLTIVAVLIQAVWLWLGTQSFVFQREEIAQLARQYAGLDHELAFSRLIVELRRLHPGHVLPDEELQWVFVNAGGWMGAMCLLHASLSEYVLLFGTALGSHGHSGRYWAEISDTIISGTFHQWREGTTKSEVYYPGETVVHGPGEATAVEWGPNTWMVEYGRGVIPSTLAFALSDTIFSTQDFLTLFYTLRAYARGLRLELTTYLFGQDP

Structure (SMILES) | Ki [1] | Ki [2]
Cc1ccccc1CN1CCC(Cn2c(=O)oc3ccccc32)CC1 | 29.8 nM | –
Cc1ccc(CN2CCC(Cn3c(=O)oc4ccccc43)CC2)cc1 | 3.07 nM | –
Cc1ccc(CN(C)CCCn2c(=O)oc3ccccc32)cc1 | 871 nM | 991 nM
COc1ccccc1CN(C)CCCn1c(=O)oc2ccccc21 | 1950 nM | 192 nM
COc1ccc(CN(C)CCCn2c(=O)oc3ccccc32)cc1 | 83 nM | 2600 nM
Cc1ccc(CN(C)CCCCn2c(=O)oc3ccccc32)cc1 | 97 nM | 22.9 nM
CN(CCCn1c(=O)oc2ccccc21)Cc1ccccc1Cl | 2490 nM | 456 nM
Cc1ccc(CN2CCC(C(=O)Nc3ccccc3)CC2)cc1 | 105 nM | –
CN(CCCCn1c(=O)oc2ccccc21)Cc1ccccc1Cl | 843 nM | 37.4 nM
CN(CCCCn1c(=O)oc2ccccc21)Cc1ccc(Cl)cc1 | – | 36.2 nM
CN(CCCCn1c(=O)oc2ccccc21)Cc1cccc(Cl)c1 | 302 nM | –
O=C(Nc1ccccc1)C1CCN(Cc2ccccc2)CC1 | 48.1 nM | –
CN(CCCn1c(=O)oc2ccccc21)Cc1cccc(Cl)c1 | 3230 nM | 1120 nM
CN(CCCCn1c(=O)oc2ccccc21)Cc1ccccc1 | – | 120 nM
COc1ccc(CN(C)CCCCn2c(=O)oc3ccccc32)cc1 | 21 nM | 20.8 nM
O=C(Nc1ccccc1)C1CCN(Cc2ccc(Cl)cc2)CC1 | 45 nM | –
COc1ccccc1CN(C)CCCCn1c(=O)oc2ccccc21 | 594 nM | –
CN(CCCn1c(=O)oc2ccccc21)Cc1ccc(Cl)cc1 | – | 456 nM
Cc1ccc(CN2CCC(C(=O)NCc3ccccc3)CC2)cc1 | 69.4 nM | –
Cc1ccc(CN(C)CCCCn2c(=O)oc3ccccc32)c(C)c1 | 239 nM | 6.94 nM
Cc1cccc(CN(C)CCCCn2c(=O)oc3ccccc32)c1 | 102 nM | 31.8 nM
Cc1cccc(CN(C)CCCn2c(=O)oc3ccccc32)c1 | 1830 nM | 2720 nM
CN(CCCn1c(=O)oc2ccccc21)Cc1ccccc1 | – | 1120 nM
Cc1ccccc1CN(C)CCCn1c(=O)oc2ccccc21 | 901 nM | 1350 nM
COc1cccc(CN(C)CCCn2c(=O)oc3ccccc32)c1 | 8550 nM | 2130 nM
Cc1ccc(CN(C)CCCn2c(=O)oc3ccccc32)c(C)c1 | 1830 nM | 2060 nM
COc1cccc(CN(C)CCCCn2c(=O)oc3ccccc32)c1 | 297 nM | 187 nM
CC(C)=CCN1CC[C@]2(C)c3cc(O)ccc3C[C@H]1[C@H]2C [(+)-PENTAZOCINE] | – | 327 nM
Cc1ccccc1NC(=N)Nc1ccccc1C [DITOLYLGUANIDINE] | – | 130 nM
O=C(CCCN1CCC(O)(c2ccc(Cl)cc2)CC1)c1ccc(F)cc1 [HALOPERIDOL] | – | 235 nM
